The results in this text go back to the RNAGym collection of RNA variant scans (doi:10.1126/science.aae0568).

Fewer inactive variants are shown than the library holds. Bounds are passed on as bounds.

The chains are these.
B1: tRNA (parent)
chain: GUUCCGUUGGCGUAAUGGUAACGCGUCUCCCUCCUAAGGAGAAGACUGCGGGUUCGAGUCCCGUACGGAACG

This series covers variants of B1. The series can be described thus: yeast fitness relative to wild type (ratio to wild type); higher = fitter; tRNA-Arg(CCU), competitive growth, 37 C, YPD. A digest of the protocol:
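Amplicons of the tRNA-Arg(CCU) gene were sequenced, 100-nucleotide paired-end, from the start population and from each end population of a pooled yeast competition. The competition, in six parallel replicates, lasted 24 hours in YPD at 37°C. Fitness relative to wild type was calculated from changes in genotype frequencies. Genotypes had to have ≥ 100 starting reads, and estimates < 0.5 were set to 0.5.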
In the case of GUUCCGUUGGCGUAAUGGUUACGCGUCUCCCUCCUAAGGAGAAGACUGCGGGUUCGAGUCCCGUACGACACG [A20U G68A A69C], the yeast fitness was 0.639.
Consider GUUCCGUUGGCGUAAUGGUUACGCGUCUCCCUCCUAAGGAGAAGACUACGGGUUCGAGUCCCGUACGGAACG [A20U G48A], for which the yeast fitness came out at 0.922.
Next, GUUCCGUUGGCGUAAUGGUUACACGUCUCCCUCCUAAGGAGAAGACUGCGGGUUCGAGUCCCGUAUGGAACG [A20U G23A C66U]: 0.55.
Next, GUUCCGUUGGCGUAAUGGUUACGCGUCUCCCUCCUAAGGAGAAGACUGCGGGUUCGAGUCCUGUACGGCACG [A20U C62U A69C]: 0.686; GUUCCGUUGGCGUAAUGGUUACGCGUCUCCCUCCUAAGCGGAAGACUGUGGGUUGGAGUCCCGUACGGAACG [A20U G39C A40G C49U C55G]: at most 0.5; GUUCCGUUGGCGUAAUGGUUACGCGUCUCCCUCCUAAGGAGAAAACUGCGGGUUCGAGUACCGUACGGAACG [A20U G44A C60A]: at most 0.5.
For the variant GUUCCGUUGGCGUAAUGGUUACGCGUCUCCCUCCUAACGAGAAGACUGAGGGUUCGAGUCCCGUACGGAACG [A20U G38C C49A], the yeast fitness was at most 0.5.
Next, GUUCCGUUGGCGUAAUGGUUACGCGUCUCCCUCCUAAGGAGAAGACUGCGGGUUCGAGUCCCGUACAGAGCG [A20U G67A A70G]: 0.882; GUUCCGUUGGCGUAAUGGUUACGCGUCUCCCUCCUAAGGAGAAGACUGCAGGUUCGUGUGCCGUUCGGAACG [A20U G50A A57U C60G A65U]: 0.531.
Next, GUUCCGUUGGCGUAAUGGUUACGCGUCUCCCUCCUAAGGAGAAGACUGCGGGUUCGAGUCCCGUACCGAACG [A20U G67C]: 0.732; GUUCCGUUGGCGUAAUGGUUACGCGUCUCCCUCCUAAGGAGAAGACUGCGGGUUCGAGUCCCGUACAGAACG [A20U G67A]: 0.657.
Next, GUUCCGUUGGCGUAAUGGUUACGCGUCUCCCUCCUAAAGAGAAGACUGCGGGUUCGUGUCCCGUACGGAACG [A20U G38A A57U]: at most 0.5.
As for GUUCCGUUGGCGUAAUGGUUACGCGUCUCCCUCCUAAGGAGAAGACUGCGGGUUCGAGUGCCGUACGGAACG [A20U C60G], the yeast fitness was 0.691.
As to GUUCCGUUGGCGUAAUGGUUACGCGUCUCCCUCCUAAGGAGAAGAUUGCGGGUUCGAGUCCCGUACGGGACG [A20U C46U A69G], the yeast fitness stood at 0.893.
Turning to GUUCCGUUGGCGUAAUGGUUACACGUCUCCCUCCUUAGGAGAAGACUGCGGGUUCGAGUCCCGUUCGGAACG [A20U G23A A36U A65U], the yeast fitness was at most 0.5.
In the case of GUUCCGUUGGCGUAAUGGUUACGCGUCUCCCUCCUAAGCAGAAGACUGCGGGUUCGAGUCCCGUACGGAACG [A20U G39C] it was 0.81; in that of GUUCCGUUGGCGUAAUGGUUACGCAUCUCCCUCCUAAGGAGAAGACUGGGGGUUCGAGUCCCGUACGGAACG [A20U G25A C49G], 0.619.
In the case of GUUCCGUUGGCGUAAUGGUUACGCGUCACCUUCCUAAGGAGAAGACUGCGGGUUGGCGUCCCGUACGGAACG [A20U U28A C31U C55G A57C] it was at most 0.5.
In the case of GUUCCGUUGGCGUAAUGGUUACGCAUGUCCCUCCUAAGGAGAAGACUGCGGGUUCGAGUCCCGUACAGAACG [A20U G25A C27G G67A] it was 0.542.
As for GUUCCGUUGGCGUAAUGGUUACGCGUCUCCCUCCUAAGGAGAAGACUGCGGGUUCGAGUCCCGUAAGGAACG [A20U C66A], the yeast fitness amounted to 0.612.
Next, GUUCCGUUGGCGUAAUGGUUACGCGUCUCCCUCCUAAGGAGAAGACUGCGCGUUCGAGUCCCGUGCGGAACG [A20U G51C A65G]: at most 0.5; GUUCCGUUGGCGUAAUGGUUACGCGUCUCCCUCCUAAGGAGAAGACUGCGGGUUUGCGUCCCGUACGGAACG [A20U C55U A57C]: at most 0.5; GUUCCGUUGGCGUAAUGGUUACGCGUCUCCCUCCUAAGGACAAGAUUGCGGGUUCGAGUCCCGUAAGGAACG [A20U G41C C46U C66A]: at most 0.5.
In the case of GUUCCGUUGGCGUAAUGGUUACACGUCUCCCUCCUUAGGAGAAGACUGCGGGUUCGAGUCCCGUACGGAACG [A20U G23A A36U] it was 0.515; in that of GUUCCGUUGGCGUAAUGGUUACGCGUCUCCCUCCUAAGGAGAAGAGUGCGCGUUCGAGUCUCGUACGGAACG [A20U C46G G51C C61U], at most 0.5; in that of GUUCCGUUGGCGUAAUGGUUACGCGUCUCCCUCCUAAGGAGAAGACUGCGGGUUCGAGUCCCGUAUGGAUCG [A20U C66U A70U], 0.646.
Regarding GUUCCGUUGGCGUAAUGGUUACGCGUCUCCCUCUUAAGGAGAAGACUGCGGGUUCGAGUCCCGUACGGAACG [A20U C34U], the yeast fitness came out at 0.652.
Consider GUUCCGUUGGCGUAAUGGUUACGCGUCUCCCUCGUAAGGAGAAGACUGCGGGUUCGAGUCCCGUACGGAACG [A20U C34G], for which the yeast fitness came to 0.68.
Next, GUUCCGUUGGCGUAAUGGUUACGCCUCUCCCUCCCAAGGAGAAGACUGCGGGUUCGAGUGCCGUACGGAACG [A20U G25C U35C C60G]: at most 0.5; GUUCCGUUGGCGUAAUGGUUACGCAUCUCCCUCCUAAGGAGAAGACUGCGGGUUCGAGUCCCGUACUGAACG [A20U G25A G67U]: 0.673.
Turning to GUUCCGUUGGCGUAAUGGUUACGCGUCUCCCUCCUAAGGACAAGACUGCGGGUUCCAGUCCCGUACGGAACG [A20U G41C G56C], the yeast fitness was 0.574.
In the case of GUUCCGUUGGCGUAAUGGUUACGCGUCUCCCUCCUAAGGAGAAGAUUGCGGGUUGGAGUCCCGUACGGAACG [A20U C46U C55G] it was 0.539; in that of GUUCCGUUGGCGUAAUGGUUACGCGUCUCCCUCUUAAGGAGAAGAUUGCGAGUUCGAGUCCCGUAUGGAACG [A20U C34U C46U G51A C66U], at most 0.5; in that of GUUCCGUUGGCGUAAUGGUUACGCAUCUCCCUCCUAAGGAGAAGACUGCGGGUUCGAGUCCCGUACGGUACG [A20U G25A A69U], 0.838.
Turning to GUUCCGUUGGCGUAAUGGUUACGCGUCUCCCUCCUAAGGAGAAGACUGCGGGUUCGAGUCGCGUACGGAACG [A20U C61G], the yeast fitness came out at 0.712.
For the variant GUUCCGUUGGCGUAAUGGUUACGCGUCUCCCUCCUAAGGAGAAGACUGCGGGUUCGAGUCACGUACGGAACG [A20U C61A], the yeast fitness was 0.646.
For GUUCCGUUGGCGUAAUGGUUACGCGACUCCCUCCUAAGGAGAAGACUGCGGGUUCGAGUCCUGUACGGAACG [A20U U26A C62U], the yeast fitness came out at 0.542.
Regarding GUUCCGUUGGCGUAAUGGUUACACGUCUCCCUCCUAAGGAGAAGACUGUGGGUUCGAGUCCCGUACGGAACG [A20U G23A C49U], the yeast fitness is 0.609.
